# Experiments:
# Acute toxicity in mice = format: in vivo; details: no indications of adverse effects
# Plasma stability = format: in vitro ADME
# CVB3 97927 (I1092) = test: CPE inhibition in HeLa cells, CVB3 97927; format: cell-based, coxsackievirus B3; details: Enterovirus B, read-out: IC50, cytopathic effect of CVB3 97927
# [1] = tested on: 46 RV serotypes and 14 EV strains; test: CPE inhibition assays in HeLa cells, panel of 60 RV and EV strains; format: cell-based, rhinovirus, enterovirus
# [2] = Pharmacokinetics in mice after intragastric administration; format: in vivo
# [3] = tested on: CYP1A, CYP2B6, CYP2C8, CYP2C9, CYP2C19, CYP2D6, and CYP3A; test: Inhibition of cytochrome P450 isoforms; format: in vitro ADME
# K+ channel (hERG) = K+ channel (hERG) (Homo sapiens, UniProt Q12809); test: QT prolongation K+ channel
# CVB3 Nancy = test: Mechanism of action, modified plaque reduction assay; format: cell-based, coxsackievirus B3; details: 0.5 and 1 μM
# CVB3 31-1-93 = test: CVB3-induced chronic myocarditis in NMRI mice; format: in vivo; details: 100 mg kg^−1 orally twice daily for 7 days
# Metabolic stability = format: in vitro ADME
# Subacute = format: in vivo; details: 12.5, 50 and 200 mg kg^−1, 30 days, male BALB/c mice; acute >3 g kg^−1
# CVB3 Nancy (L1092) = test: CPE inhibition in HeLa cells, CVB3 Nancy; format: cell-based, coxsackievirus B3; details: Enterovirus B, read-out: IC50, cytopathic effect of CVB3 Nancy
# CVB3 Nancy wildtype = test: Plaque reduction assay in HeLa cells, CVB3 Nancy wildtype; format: cell-based, coxsackievirus B3; details: Enterovirus B, read-out: IC50 plaque inhibition, CVB3 Nancy wildtype
# In short: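 Plaque reduction assay in HeLa cells on wild-type CVB3 Nancy and on compound-resistant variants. The variants were isolated from wild-type pools under 1 μg mL−1 (2.7 μm) test compound, and their amino acid substitutions were identified by genetic characterization. IC50 is taken from plaque inhibition. Means and/or SD come from at least three assays.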
# [4] = tested on: CYP1A2, CYP2B6, and CYP3A4; test: Induction of cytochrome P450 isoforms; format: in vitro ADME
# K+ channel (hERG), sequence (Q12809 whole entry): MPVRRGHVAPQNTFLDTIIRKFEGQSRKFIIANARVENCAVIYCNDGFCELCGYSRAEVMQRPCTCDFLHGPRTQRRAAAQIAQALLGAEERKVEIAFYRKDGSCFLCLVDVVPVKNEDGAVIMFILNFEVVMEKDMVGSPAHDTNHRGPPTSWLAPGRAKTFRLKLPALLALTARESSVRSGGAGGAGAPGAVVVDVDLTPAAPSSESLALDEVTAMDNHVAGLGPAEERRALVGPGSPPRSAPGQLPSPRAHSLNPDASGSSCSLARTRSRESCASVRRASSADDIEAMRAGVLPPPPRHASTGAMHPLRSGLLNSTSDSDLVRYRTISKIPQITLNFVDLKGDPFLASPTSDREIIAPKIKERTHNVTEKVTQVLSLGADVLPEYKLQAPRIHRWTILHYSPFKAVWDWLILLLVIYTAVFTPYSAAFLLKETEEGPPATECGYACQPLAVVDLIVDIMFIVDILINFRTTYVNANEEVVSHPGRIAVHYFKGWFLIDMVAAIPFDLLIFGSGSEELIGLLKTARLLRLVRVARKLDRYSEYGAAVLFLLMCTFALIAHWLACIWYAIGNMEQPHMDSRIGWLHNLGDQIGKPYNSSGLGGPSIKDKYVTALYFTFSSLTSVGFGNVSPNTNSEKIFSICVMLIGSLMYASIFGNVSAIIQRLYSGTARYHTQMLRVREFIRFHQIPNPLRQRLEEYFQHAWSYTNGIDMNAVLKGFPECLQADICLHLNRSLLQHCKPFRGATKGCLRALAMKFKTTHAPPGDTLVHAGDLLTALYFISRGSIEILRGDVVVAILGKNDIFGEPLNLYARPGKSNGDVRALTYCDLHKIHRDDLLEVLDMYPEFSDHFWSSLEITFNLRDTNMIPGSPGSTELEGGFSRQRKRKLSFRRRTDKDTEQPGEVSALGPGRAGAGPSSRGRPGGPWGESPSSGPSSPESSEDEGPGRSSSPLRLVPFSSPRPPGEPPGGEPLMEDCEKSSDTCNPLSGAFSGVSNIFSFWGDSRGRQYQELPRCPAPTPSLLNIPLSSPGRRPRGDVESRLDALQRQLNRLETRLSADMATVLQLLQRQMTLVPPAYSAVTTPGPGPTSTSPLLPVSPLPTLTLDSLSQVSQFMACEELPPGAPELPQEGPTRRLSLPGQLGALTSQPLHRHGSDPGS
smiles,measurement,setting,value
"Nc1nc(-c2ccccc2)nc2[nH]nc(Nc3ccc(C(F)(F)F)cc3)c12 [Compound 36, 3-(4-trifluoromethylphenyl)amino-6-phenylpyrazolo[3,4-d]pyrimidine-4-amine]",Acute toxicity,Acute toxicity in mice,> 3 g/kg
same,"Plasma stability (human), remaining (%)",Plasma stability,100%
same,IC50,CVB3 97927 (I1092),1050 nM
same,IC50,"[1]; Enterovirus, HeLa, read-out: IC50 values for high-level pleconaril-resistant viruses",40 to 640 nM
same,strains inhibited,"[1]; of the 60 strains tested, CPE inhibition, HeLa cells",52
same,Cl,"[2]; mice, 100 mg/kg intragastric",10.42 mL·h/kg
same,AUC,"[2]; mouse, plasma, po, 100 mg/kg",9600 ng·h/mL
same,AUC(0-t),"[2]; mouse, plasma, po, 100 mg/kg",6420 ng·h/mL
same,MRT,"[2]; mouse, plasma, po, 100 mg/kg",3.54 h
same,Tmax,"[2]; mouse, plasma, po, 100 mg/kg",3 h
same,half-life,"[2]; mouse, plasma, po, 100 mg/kg",3.5 h
same,k el,"[2]; mouse, plasma, po, 100 mg/kg",5e-05 s⁻¹
same,"Inhibition of CYP1A, CYP2B6, CYP2C8, CYP2C9, CYP2C19, CYP2D6, and CYP3A",[3],neither an inducer nor an inhibitor
same,QT prolongation K+ channel (hERG),K+ channel (hERG),low
same,"effect on virus infectivity, incubation with cell-free virus","CVB3 Nancy; 1 h at 37 °C, then diluted 1:10^6",strong loss of virus infectivity
same,"effect on virus-induced plaque formation, pretreatment of cells",CVB3 Nancy; cells pretreated prior to virus inoculation,no effect
same,"antiviral effect, treatment started 3 h prior to or 1 and 3 days p. i.",CVB3 31-1-93,strong antiviral effect
same,"therapeutic effect, treatment started 7 days p. i.","CVB3 31-1-93; start 7 days p. i., results not shown",No therapeutic effect
same,"Metabolic stability (human liver microsomes), remaining %",Metabolic stability,100%
same,"acute and chronic toxicological studies, overall finding",Subacute,"no indications of adverse anatomical, behavioral or physiological effects"
same,IC50,CVB3 Nancy (L1092),160 nM
same,IC50,CVB3 Nancy wildtype,160 ± 30 nM
same,"Induction of CYP1A2, CYP2B6, and CYP3A4",[4],neither an inducer nor an inhibitor
